From ChEMBL document CHEMBL2146426, “Antitubercular nitrofuran isoxazolines with improved pharmacokinetic properties” (Bioorg Med Chem, 2012)
Converted amounts (≈) assume the structure as drawn.

How the values were obtained:
[1] = Volume of distribution in Sprague-Dawley rat at 10 mg/kg, iv; type: ADME, organism-based; parameters: dose 10 mg/kg, route intravenous; conditions: in vivo
Method in brief: (§1)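 Rats, n=5, given 10 mg/kg IV via femoral vein catheter. Vehicle was 2% ethanol/saline or 30% DMSO/30% propylene glycol/20% PEG 3000/20% saline, depending on compound. Plasma sampled 0–48 h and urine collected in intervals to 48 h; both assayed by LC-MS/MS after acetonitrile precipitation. Non-compartmental analysis: CL = dose/AUC0-∞; fe = cumulative unchanged urinary amount/dose.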

Enterococcus faecalis = assay: Antibacterial activity against Enterococcus faecalis ATCC 3186 after overnight incubation by microbroth dilution technique; type: functional
Method in brief: (§2)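 Two-fold serial broth dilutions per CLSI; inoculum about 10^5 CFU/mL; top final drug concentration 200 µg/mL; incubated aerobically overnight at 37°C. MIC read visually as the lowest concentration with no visible growth.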

Rattus norvegicus [2] = assay: Oral bioavailability in Sprague-Dawley rat at 100 mg/kg; type: ADME, organism-based; conditions: in vivo
Method in brief: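 Fasted rats, n=5, dosed 100 mg/kg by oral gavage. Vehicle was 2% methanol, 60:40 PEG 3000/water or 10% vitamin E TPGS, depending on compound. Plasma sampled to 48 h and assayed by LC-MS/MS. F = (AUCoral×DoseIV)/(AUCIV×Doseoral), referenced to 10 mg/kg IV.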

[3] = Plasma protein binding in mouse at 10 uM after 4 hrs by LC/MS analysis; type: ADME, cell-free; conditions: read-out: PPB (converted)
Method in brief: (§3)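 Compound at 10 µM (0.1% DMSO) in mouse or human plasma. Rapid equilibrium dialysis (MWCO 8K) against DPBS pH 7.4, 4 h at 37°C with orbital shaking. Both chambers matrix-matched, precipitated with acetonitrile containing warfarin internal standard, quantified by LC–MS. %Free = buffer/plasma × 100; %Bound = 100 − %Free.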

[4] = Solubility of the compound at pH 7.4 after 18 hrs by UV spectrometry; type: physicochemical; conditions: buffer, pH 7.4
Method in brief: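 10 mM DMSO stocks diluted 100-fold in system solution buffer pH 7.4 and held 18 h at room temperature. Filtered, diluted 1:1 with isopropanol and measured by UV (230–500 nm). Compared against a 600-fold diluted reference in buffer/isopropanol. Triplicates.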

[5] = Clearance in Sprague-Dawley rat at 10 mg/kg, iv; type: ADME, organism-based; parameters: dose 10 mg/kg, route intravenous; conditions: in vivo; method in brief: as §1
[6] = Plasma protein binding in human at 10 uM after 4 hrs by LC/MS analysis; type: ADME, cell-free; conditions: read-out: PPB (converted); method in brief: as §3
Streptococcus pyogenes = assay: Antibacterial activity against Streptococcus pyogenes ATCC 700294 after overnight incubation by microbroth dilution technique; type: functional; method in brief: as §2
Staphylococcus aureus = assay: Antibacterial activity against Staphylococcus aureus ATCC 29213 after overnight incubation by microbroth dilution technique; type: functional; method in brief: as §2
Bacillus anthracis = assay: Antibacterial activity against Bacillus anthracis Sterne 34F2 after overnight incubation by microbroth dilution technique; type: functional
Method in brief: (§4)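 Non-mycobacterial strains: two-fold serial dilutions in broth by CLSI microbroth dilution. Inoculum about 10^5 cfu/mL; top final drug concentration 200 µg/mL. Aerobic incubation at 37°C overnight. MIC read visually as the lowest concentration with no visible growth.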

Rattus norvegicus [7] = assay: Toxicity in Sprague-Dawley rat assessed as mortality at 10 mg/kg, iv; type: organism-based; parameters: dose 10 mg/kg, route intravenous; conditions: in vivo
Method in brief: (§5)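 Observed during rat IV pharmacokinetic study (n=5). Single 10 mg/kg dose via femoral vein catheter, flushed with heparinized locking solution. Vehicle was 2% ethanol/saline or 30% DMSO/30% propylene glycol/20% PEG 3000/20% saline. Animals followed with serial blood sampling to 48 h.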

[8] = Cmax in Sprague-Dawley rat at 10 mg/kg, iv; type: ADME, organism-based; parameters: dose 10 mg/kg, route intravenous; conditions: in vivo; method in brief: as §1
[9] = Half life in Sprague-Dawley rat at 10 mg/kg, iv; type: ADME, organism-based; parameters: dose 10 mg/kg, route intravenous; conditions: in vivo; method in brief: as §1
Rattus norvegicus [10] = assay: Toxicity in Sprague-Dawley rat assessed as mortality at 100 mg/kg, po; type: organism-based; parameters: dose 100 mg/kg, route oral; conditions: in vivo
Method in brief: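 Observed during rat oral pharmacokinetic study (n=5). Overnight-fasted animals, water ad libitum, received 100 mg/kg by oral gavage. Vehicle was compound-dependent: 2% methanol (sonicated), 60:40 PEG 3000/water, or 10% vitamin E TPGS. Animals followed with sampling to 48 h.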

Escherichia coli = assay: Antibacterial activity against Escherichia coli K12 after overnight incubation by microbroth dilution technique; type: functional; conditions: K-12; method in brief: as §4
Vero = assay: Cytotoxicity against african green monkey Vero cells after 72 hrs by MTT assay; type: cell-based; conditions: Chlorocebus sabaeus
Method in brief: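 Vero cells in DMEM with 10% FBS, seeded at ~10% confluency and left to adhere overnight. Two-fold serial dilutions applied for 72 h at 37°C, 5% CO2. MTT read-out at 570 nm after overnight solubilization.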

[11] = AUC (0 to infinity) in Sprague-Dawley rat at 10 mg/kg, iv; type: ADME, organism-based; parameters: time infinity, dose 10 mg/kg, route intravenous; conditions: plasma; method in brief: as §1
Streptococcus pneumoniae = assay: Antibacterial activity against Streptococcus pneumoniae DAW27 after overnight incubation by microbroth dilution technique; type: functional; method in brief: as §2
[12] = Drug excretion in Sprague-Dawley rat urine at 10 mg/kg, iv; type: ADME, organism-based; parameters: dose 10 mg/kg, route intravenous; conditions: read-out: Drug excretion; method in brief: as §1
Bacillus subtilis = assay: Antibacterial activity against Bacillus subtilis ATCC 23857 after overnight incubation by microbroth dilution technique; type: functional; method in brief: as §4
Rattus norvegicus [13] = assay: Toxicity in Sprague-Dawley rat assessed as seizures at 10 mg/kg, iv; type: organism-based; parameters: dose 10 mg/kg, route intravenous; conditions: in vivo; method in brief: as §5
[14] = Volume of distribution in rat; type: ADME, organism-based; conditions: in vivo
Method in brief: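 Plasma concentration–time data from rats (n=5) after IV 10 mg/kg or oral 100 mg/kg. Samples taken 0.25–48 h and measured by LC-MS/MS. Non-compartmental analysis; Vd calculated as AUMC0-∞ × dose divided by the square of AUC0-∞.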

[15] = Cmax in rat at 10 mg/kg, iv; type: ADME, organism-based; parameters: dose 10 mg/kg, route intravenous; conditions: in vivo
Method in brief: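 Rats (n=5) given 10 mg/kg IV via femoral vein catheter. Vehicle was 2% ethanol/saline or 30% DMSO/30% propylene glycol/20% PEG 3000/20% saline, depending on compound. Serial plasma sampled 0–48 h and assayed by LC-MS/MS after acetonitrile precipitation. Cmax read by visual inspection of the concentration–time curve.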

[16] = Drug excretion in rat urine; type: ADME; conditions: read-out: Drug excretion
[17] = Apparent permeability of the compound from apical to basal side of human Caco2 cells at 50 umol/L after 2 hrs by UPLC/MS analysis; type: ADME, cell-based; conditions: Caco-2
Method in brief: (§6)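 Caco-2 monolayers grown 7 days on Transwell inserts, washed with HBSS/HEPES pH 7.4. Compound at 50 µmol/L added apically or basolaterally, then 2 h at 37°C. Receiver side sampled and quantified by UPLC/MS. Papp = (dQ/dt)/(A×C0), triplicates.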

[18] = Half life in human liver microsomes; type: ADME, Microsome
[19] = Half life in mouse liver microsomes; type: ADME, Microsome
Method in brief: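 Mouse liver microsomes at 0.6381 mg/mL protein in 0.1 M potassium phosphate pH 7.4 with EDTA. Reaction started with NADPH regenerating system at 37°C; six time points including 0, triplicate wells. Quenched in cold acetonitrile with warfarin internal standard, analysed by LC–MS. Half-life from a first-order least-squares fit.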

[20] = Apparent permeability of the compound from basal to apical side of human Caco2 cells at 50 umol/L after 2 hrs by UPLC/MS analysis; type: ADME, cell-based; conditions: Caco-2; method in brief: as §6

Row | SMILES | Vd [1] [L/kg] | MIC (Enterococcus faecalis) [µg/mL] | F (Rattus norvegicus [2]) [%] | fraction unbound at 4 h, 10 µM [3] | solubility at 18 h [4] [µg/mL] | clearance [5] [mL/min/kg] | fraction unbound at 4 h, 10 µM [6] | MIC (Streptococcus pyogenes) [µg/mL] | MIC (Staphylococcus aureus) [µg/mL] | MIC (Bacillus anthracis) [µg/mL] | Activity (Rattus norvegicus [7]) | Cmax [8] [ng/mL] | half-life [9] [min] | Activity (Rattus norvegicus [10]) | MIC (Escherichia coli) [µg/mL] | IC50 (Vero) [µg/mL] | AUC(0-inf) [11] [ng·h/mL] | MIC (Streptococcus pneumoniae) [µg/mL] | MIC (Bacillus subtilis) [µg/mL] | Papp A→B at 2 h, 50 µM [17] [×10⁻⁶ cm/s] | further results
1 | CN1CCN(c2ccc(C3CC(c4ccc([N+](=O)[O-])o4)=NO3)cc2)C(=O)C1 (configuration not stated) | 3.1 | 100 (≈ 270 µM) | 58.3 | 0.239 | 28.8 (≈ 77.8 µM) | 194 | 0.426 | 50 (≈ 135 µM) | 6.25 (≈ 16.9 µM) | 12.5 (≈ 33.8 µM) | Toxic | 1190 | 36.6 | Non-toxic | 50 (≈ 135 µM) | 20.3 (≈ 54.8 µM) | 960 | 50 (≈ 135 µM) | 6.25 (≈ 16.9 µM) |  | dose excreted [12]: 0.68%; Activity (Rattus norvegicus [13]): Toxic
2 | CC(=O)NC[C@H]1CN(c2ccc(N3CCOCC3)c(F)c2)C(=O)O1 [LINEZOLID] |  |  |  |  |  |  |  |  |  |  |  |  |  |  |  |  |  |  |  |  | Vd [14]: 0.72 L/kg; Cmax [15]: 15000 ng/mL; dose excreted [16]: 73%
3 | O=[N+]([O-])c1ccc(C2=NOC(c3ccc(N4CCOCC4)cc3)C2)o1 (configuration not stated) | 35 | > 200 | 100 | 0.036 |  | 108 | 0.038 | 25 (≈ 72.8 µM) | 6.25 (≈ 18.2 µM) | 12.5 (≈ 36.4 µM) | Non-toxic | 830 | 143 | Non-toxic | > 200 | 2.9 (≈ 8.45 µM) | 1630 | 50 (≈ 146 µM) | 12.5 (≈ 36.4 µM) | 17.2 | dose excreted [12]: 0%; Activity (Rattus norvegicus [13]): Non-toxic
4 | O=[N+]([O-])c1ccc(C2=NOC(c3ccc(N4CCOCC4)c(F)c3)C2)o1 (configuration not stated) |  | 200 (≈ 554 µM) |  | 0.061 | 3.2 (≈ 8.86 µM) |  | 0.066 | 200 (≈ 554 µM) | 25 (≈ 69.2 µM) | 12.5 (≈ 34.6 µM) |  |  |  |  | > 200 |  |  | 200 (≈ 554 µM) | 200 (≈ 554 µM) |  | 
5 | O=C1COCCN1c1ccc(C2CC(c3ccc([N+](=O)[O-])o3)=NO2)cc1F (configuration not stated) |  | 200 (≈ 533 µM) |  | 0.203 | 12.6 (≈ 33.5 µM) |  | 0.292 | 100 (≈ 266 µM) | 6.25 (≈ 16.7 µM) | 25 (≈ 66.6 µM) |  |  |  |  | > 200 |  |  | 200 (≈ 533 µM) |  | 15.4 | half-life [18]: 499 min; half-life [19]: 82.8 min; Papp B→A at 2 h, 50 µM [20]: 42.4 ×10⁻⁶ cm/s
6 | CN1CCN(c2ccc(C3CC(c4ccc([N+](=O)[O-])o4)=NO3)cn2)C(=O)C1 (configuration not stated) |  | 100 (≈ 269 µM) |  | 0.402 | 28.9 (≈ 77.8 µM) |  | 0.511 | 50 (≈ 135 µM) | 12.5 (≈ 33.7 µM) | 25 (≈ 67.3 µM) |  |  |  |  | 50 (≈ 135 µM) |  |  | 50 (≈ 135 µM) | 25 (≈ 67.3 µM) | 36.6 | half-life [18]: 254 min; half-life [19]: 21 min; Papp B→A at 2 h, 50 µM [20]: 33.3 ×10⁻⁶ cm/s
